This is a sample that favours compounds with a hit; in the whole collection about 2.5% have one here.
S100A4 inh HTS = inhibitors of S100A4-myosin IIA peptide binding, primary screen, biochemical, fluorescence polarization, TAMRA-MyoIIA peptide; inhibition, % at 10.7 µM; hit rate 0.14% among 360,000; AID 652163, 2013; Protein S100-A4 (Homo sapiens), P26447;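 active means mean inhibition of at least 70% across replicates, with every replicate also reaching that level; inconclusive means mean inhibition reaches 70% but some replicates fall short; inactive means mean inhibition below 70%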
Target sequence (P26447 whole entry, looked up): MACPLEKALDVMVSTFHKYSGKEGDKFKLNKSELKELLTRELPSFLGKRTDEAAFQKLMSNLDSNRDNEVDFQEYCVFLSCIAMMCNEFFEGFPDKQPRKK
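Test system: S100A4 monomer protein. Medium: HEPES buffer with Ca2+, pH 7.2. Reagent: fluorescent myosin IIA peptide, 5 nM. Compound dosing: single-point compound testing. Timing: 5 min between mix addition and reading. Benchmarks: DMSO neutral and TFP positive wells.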
miR-122 sensor = miR-122 Renilla sensor signal increase in Huh7, primary screen, miR-122 inhibitor project, cell-based, single point, plate reader; Huh7 miR-122 Renilla luciferase sensor, 48 h; neutral wells = 0, positive control = 100; activation (reporter increase), % at 12.5 µM; hit rate 0.3% among 340,000; AID 602342, 2012;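 active means mean replicate activation score at least 90 and every replicate individually at or above 90; inconclusive means only one of the two criteria met; inactive means neither criterion met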;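 further: higher luciferase means less miR-122 activity so hits act as miR-122 inhibitors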
FGF22 binding = binders of human FGF22 protein, primary screen, FGF22 synaptogenesis inhibitor project, biophysical, thermal shift, single point; recombinant FGF22 thermal shift, SYPRO orange fluorescence; percent of sucrose octasulfate shift, DMSO zero; activity (Tm shift, normalised), % at 9.99 µM; hit rate 1.5% among 340,000;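 active means mean Tm shift, scaled 0 neutral to 100 positive control, at about 1.3% or above, every replicate too, limit read from the data; inconclusive means no clear call, values can overlap the other calls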
Target sequence (Q9HCT0 whole entry, looked up): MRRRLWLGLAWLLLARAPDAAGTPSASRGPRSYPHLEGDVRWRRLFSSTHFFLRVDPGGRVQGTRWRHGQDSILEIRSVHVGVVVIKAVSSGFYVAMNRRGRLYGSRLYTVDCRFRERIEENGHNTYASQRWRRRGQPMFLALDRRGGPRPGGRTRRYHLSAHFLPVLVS
E-sel inducer = E-selectin induction in HUVECs, primary screen, imaging, HUVEC, immunofluorescence imaging, single point; P16581; normalized: neutral wells 0, TNF-alpha wells 100; activation, % at 7.58 µM; hit rate 0.37% among 260,000; AID 686992, 2013;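 active means mean E-selectin-positive cell signal at least 10% of the positive control, reached in at least 60% of replicates, without over 20% cell loss; inconclusive means no rule given, readout overlaps actives, possibly toxicity-flagged; inactive means the rest, including those meeting only one limit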
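Assay system: HUVEC, human umbilical vein endothelial cells / Amount: 3,000 HUVEC/well / Controls: TNF-alpha positive control, DMSO neutral control / Compound dosing: single concentration / Medium: EGM-2 over gelatin coat / Evaluation: percent E-selectin-positive cells / Signal: immunofluorescence imaging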
SIRT5 inh = SIRT5 desuccinylase inhibitors, primary screen, biochemical, fluorescence imaging, single point, set 5 | NAD-dependent protein deacylase sirtuin-5, mitochondrial (Homo sapiens), Q9NXA8 | Purified SirT5, succinyl-peptide AMC, trypsin-coupled fluorescence | inhibition, % at 15 µM | hit rate 1.1% among 330,000 | AID 652115, 2013; in the data active means inhibition above about 15%; inconclusive means no clear call, values can overlap the other calls
Target sequence (Q9NXA8 whole entry, looked up): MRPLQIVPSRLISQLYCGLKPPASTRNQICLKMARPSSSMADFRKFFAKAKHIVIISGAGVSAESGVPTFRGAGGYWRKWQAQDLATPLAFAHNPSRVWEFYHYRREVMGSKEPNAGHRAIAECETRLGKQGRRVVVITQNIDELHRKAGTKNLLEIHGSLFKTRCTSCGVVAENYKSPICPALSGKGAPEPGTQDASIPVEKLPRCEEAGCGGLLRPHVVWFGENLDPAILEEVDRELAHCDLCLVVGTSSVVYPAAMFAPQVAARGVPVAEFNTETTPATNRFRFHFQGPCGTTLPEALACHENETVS
Numbers stand for hits; n = inactive; u = inconclusive; x = no result shown; ! = not confirmed by another sample.

SMILES	S100A4 inh HTS	miR-122 sensor	FGF22 binding	E-sel inducer	SIRT5 inh
CCOC(=O)C1(Cc2cccc(OC)c2)CCCN(Cc2cc(C(C)C)n[nH]2)C1 (centres undefined)	n	n	n	28.1	n
N=c1sccn1CC(=O)Nc1ccc(SC(F)F)cc1	n	n	43	n	n
COc1ccc(C)cc1NC(=O)CCNC(=O)Cn1cnc2ccccc2c1=O	n	n	n	n	18
O=[N+]([O-])c1cccc(/C=N/Nc2nc(NCc3ccccc3)nc(N3CCOCC3)n2)c1O	n	x	43.7	x	n
C[C@@H]1CN([C@H](C)CO)C(=O)c2cc(-c3ccc(F)cc3)cnc2O[C@H]1CN(C)C(=O)Cc1ccccn1	n	n	n	n	23
Cc1noc(C)c1NC(=O)N(C)C[C@H]1Oc2ccc(NS(=O)(=O)c3c(C)noc3C)cc2C(=O)N([C@H](C)CO)C[C@@H]1C	n	n	n	30.9!	n
COc1ccc(S(=O)(=O)Nc2ccc3c(c2)CC(=O)N([C@@H](C)CO)C[C@@H](C)[C@H](CN(C)S(=O)(=O)c2ccc(C)cc2)O3)cc1	n	n	n	n	18.5
C[C@H](CO)N1C[C@H](C)[C@H](CN(C)S(=O)(=O)c2ccc(Cl)cc2)Oc2c(NC(=O)Nc3ccc(C(F)(F)F)cc3)cccc2C1=O	n	n	n	x	n
C[C@@H]1CN([C@@H](C)CO)C(=O)c2cc(NC(=O)C3CCCCC3)ccc2O[C@@H](C)CCCCO[C@@H]1CN(C)S(=O)(=O)c1ccc(Cl)cc1	n	n	x	n	18
COc1ccc2c3c([nH]c2c1)[C@H](CO)N(C(=O)CN(C)C)CC31CN(Cc2ccccc2)C1	n	x	n	n	x
O=C(N[C@@H]1C=C[C@@H](CC(=O)N2CCc3ccccc3C2)O[C@@H]1CO)C1CCC1	n	x	n	n	n
CNC[C@@H]1Oc2ccc(NC(=O)C3CCCCC3)cc2C(=O)N([C@@H](C)CO)C[C@@H]1C	n	n	n	n	n
COc1ccc2c(C=O)cn(C)c2c1	n	x	43.0	n	n
O=C(Nc1ccc(Cl)c(Cl)c1)Nc1ccccc1NS(=O)(=O)c1cccs1	n	n	1.7	n	n
C[C@@H]1CN([C@@H](C)CO)C(=O)c2ccccc2-c2ccccc2CO[C@@H]1CN(C)C(=O)Nc1ccnc(N2CCOCC2)c1	n	x	n	n	n
CC(C(=O)NC(C)(C)C)N1C(=O)c2cccc3cccc(c23)C1=O (centres undefined)	n	x	43	x	n
O=C(Nc1ccccc1)c1ccc(-n2cnnn2)cc1	n	n	n	x	n
CCOc1ccc(N(C(=O)c2cnsn2)C(C(=O)NC2CCCCC2)c2ccncc2)cc1 (centres undefined)	n	x	n	n	n
COc1ccc(NS(=O)(=O)c2cccc(Cl)c2Cl)cc1S(=O)(=O)N1CCCCC1	n	x	n	134	n
Nc1ccc(Nc2ccccc2)c(S(=O)(=O)O)c1	n	n	x	n	55
CC1=CC(C)(C)N(C(=O)CN2C(=O)CCC2=O)c2ccccc21	n	x	43	x	n
O=C(Nc1ccccc1)N1CCCCN2[C@@H](CO)[C@@H](c3ccc(Br)cc3)[C@@H]2C1	n	n	n	n	n
C[C@H](CO)N1C[C@H](C)[C@@H](CN(C)C(=O)Nc2ccc3c(c2)OCO3)Oc2c(NS(=O)(=O)c3cccs3)cccc2C1=O	n	n	n	x	n
N#Cc1ccccc1NC(=O)CSC1=Nc2ccccc2C2CC=NN12 (centres undefined)	n	n	44	x	n
O=C(NCc1cccnc1)c1nc(-c2ccc(C(F)(F)F)cc2)no1	n	x	n	n	n
SMILES	S100A4 inh HTS	miR-122 sensor	FGF22 binding	E-sel inducer	SIRT5 inh
COc1ccc(NC(=O)Nc2ccc3c(c2)CC(=O)N([C@H](C)CO)C[C@H](C)[C@@H](CN(C)Cc2ccc(Cl)c(Cl)c2)O3)cc1	x	n	n	n	x
CCn1c(N2CCN(S(=O)(=O)CC)CC2)nc2ccccc21	n	x	n	x	n
O=C(Nc1cccc(F)c1)N1C[C@H]2[C@@H](c3ccccc31)[C@H](CO)N2C(=O)c1ccccn1	n	n	n	n	n
C[C@H]1CN([C@@H](C)CO)S(=O)(=O)c2ccc(C3=CCCCC3)cc2O[C@@H]1CN(C)C(=O)c1ccc(F)cc1	n	n	n	n	16
CC1=C(C#N)c2nc(N)c(C#N)c(C)c2/C1=C\c1ccc(-c2ccccc2C(=O)O)o1	n	x	n	x	25
N/C(Cn1cncn1)=N\NC(=O)C(=O)Nc1cccc(C(F)(F)F)c1	n	n	43	n	n
O=C(Nc1ccncc1)c1ccc(-c2ccccc2)cc1	n	x	44.8	x	n
O=S(=O)(c1ccc(F)cc1)N1CCCC1	n	n	n	n	n
C[C@H](CO)N1C[C@H](C)[C@H](CN(C)Cc2ccc(Cl)c(Cl)c2)Oc2c(NC(=O)c3ccc(-c4nccs4)cc3)cccc2C1=O	n	n	n	n	n
COc1ccc(S(=O)(=O)Nc2ccc3c(c2)C(=O)N([C@@H](C)CO)C[C@H](C)[C@H](CN(C)S(=O)(=O)c2ccc(OC)cc2)OCCCC[C@@H](C)O3)cc1	x	n	n	n	x
O=C(OCc1nnc(-c2ccccc2)o1)c1ccccc1	n	n	43.4	n	n
C/C=C/c1ccc([C@@H]2[C@@H](CO)N(C(=O)NCCC)[C@H]2CNC(=O)C2CCC2)cc1	x	n	x	n	x
Cc1cccc(NC(=O)c2cccc(NC(=O)c3ccco3)c2)c1	n	n	n	x	n
N/C(=N\OC(=O)c1cccc2ccccc12)c1ccc(Br)cc1	n	x	44.0	x	n
C[C@H](CO)N1C[C@H](C)[C@H](CN(C)C(=O)c2ccccc2F)Oc2ncc(-c3cccnc3)cc2C1=O	n	n	n	n	n
COCC#Cc1ccc2c(c1)O[C@@H](CN(C)C(=O)c1ccccc1)[C@H](C)CN([C@H](C)CO)S2(=O)=O	n	n	n	n	n
O=c1[nH]c(Cc2ccc(F)cc2)nc2scc(-c3ccc(F)cc3)c12	n	n	n	n	21

High-throughput results from PubChem.
